In ChEMBL document CHEMBL1121539, “Antitumor structure-activity relations. Nitrosoureas vs. L-1210 leukemia” (J Med Chem, 1980):

Tests used:
[1] = tested on: L1210; assay: Toxicity against L-1210 leukemia cells in mice after intraperitoneal administration, activity is expressed as LD10; settings: mouse, in vivo, ip
[2] = Partition coefficient (logP); format: physicochemical; settings: octanol/water
Outline: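 Shake partitioning between octanol and distilled water gave log P. For carboxylate substituents, log P was taken in 0.1 N NaOH, with Na+ as counterion.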

[3] = tested on: L1210; assay: Tested for 3 log kill of leukemia cells; format: functional, Mus musculus
Outline: (§1)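 L-1210 leukemia cells (10^4) were inoculated intracerebrally into BDF2 mice, and drug was given intraperitoneally. The end point was the dose giving 3 log kill, expressed as log 1/C. The value comes from one or more individual experiments.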

[4] = species on record: Mus musculus; assay: Tested for 3 log kill of leukemia cells (i.e., a reduction of 1000-fold in tumor cells); format: functional; outline: as §1
[5] = tested on: Mus musculus; assay: Tested for toxicity against L-1210 leukemia cells in mice after ip administration, activity is expressed as LD10; format: organism-based; settings: in vivo

In the case of `CC(C)(Cc1ccccc1)NC(=O)N(CCCl)N=O`, the log(1/LD10) [1] is reported as -0.422, the logP ([2]; read-out: logP) is reported as 3.42 and the “log(1/C)” value [3] is reported as 0.737.

In the case of `CC12CC3(C)CC(C)(C1)CC(NC(=O)N(CCCl)N=O)(C2)C3`, the log(1/LD10) [1] is reported as -0.384, the logP ([2]; read-out: logP) is reported as 5.75 and the “log(1/C)” value [3] is reported as 0.783.

For `O=NN(CCF)C(=O)NC1CCS(=O)(=O)CC1`, the log(1/LD10) [1] was 0.922, the logP ([2]; read-out: logP) was -0.39 and the “log(1/C)” value [3] was 1.92.

With `CC(NC(=O)N(CCCl)N=O)C(=O)O` (stereo unspecified) the log(1/LD10) [1] was 0.511, the logP ([2]; read-out: logP) was 0.5 and the “log(1/C)” value [3] was 0.918.

In the case of `O=NN(CCCl)C(=O)NC1CS(=O)(=O)CS(=O)(=O)C1`, the log(1/LD10) [1] is reported as 0.842, the logP ([2]; read-out: logP) is reported as -0.9 and the “log(1/C)” value [3] is reported as 1.9.

For `O=NN(CCCl)C(=O)NC(C(=O)O)C1CCCCC1` (stereo unspecified), the log(1/LD10) [1] was 0.602, the logP ([2]; read-out: logP) was 2.89 and the “log(1/C)” value [3] was 1.23.

With `O=NN(CCCl)C(=O)NC1CCC(CCl)CC1` (stereo unspecified) the log(1/LD10) [1] was 0.658, the logP ([2]; read-out: logP) was 3.01 and the “log(1/C)” value [3] was 1.27.

In the case of `O=NN(CCCl)C(=O)NC1CSCSC1`, the log(1/LD10) [1] is reported as 1.07, the logP ([2]; read-out: logP) is reported as 2.08 and the “log(1/C)” value [3] is reported as 1.81.

With `NC(=O)N(CCCl)N=O` the log(1/LD10) [1] was 1.43, the logP ([2]; read-out: logP) was 0.57 and the “log(1/C)” value [3] was 1.05.

In the case of `CN(C(=O)N(CC/C=N/C(=O)N(CCCl)N=O)N=O)C1CCCCC1`, the log(1/LD10) [1] is reported as -0.207, the logP ([2]; read-out: logP) is reported as 3.19 and the “log(1/C)” value [3] is reported as 0.353.

With `CC(C)C1CCC(NC(=O)N(CCF)N=O)CC1` (stereo unspecified) the log(1/LD10) [1] was 0.388, the logP ([2]; read-out: logP) was 3.67 and the “log(1/C)” value [3] was 1.05.

For `O=NN(CCF)C(=O)NC1CCC(NC(=O)N(CCCl)N=O)CC1` (stereo unspecified), the log(1/LD10) [1] was 0.595, the logP ([2]; read-out: logP) was 2.41 and the “log(1/C)” value [3] was 1.37.

In the case of `Cc1cccc(C)c1NC(=O)N(CCCl)N=O`, the log(1/LD10) [1] is reported as 0.864, the logP ([2]; read-out: logP) is reported as 2.57 and the “log(1/C)” value [3] is reported as 1.29.

In the case of `O=NN(CCCl)C(=O)N[C@@H]1CCC[C@@H](O)C1`, the log(1/LD10) [1] is reported as 0.795, the logP ([2]; read-out: logP) is reported as 1 and the “log(1/C)” value [3] is reported as 1.44.

In the case of `COC(=O)[C@H]1CC[C@@H](NC(=O)N(CCCl)N=O)CC1`, the log(1/LD10) [1] is reported as 0.733, the logP ([2]; read-out: logP) is reported as 1.89 and the “log(1/C)” value [3] is reported as 1.51.

For `CC(=O)O[C@H]1CCCC[C@@H]1NC(=O)N(CCCl)N=O`, the log(1/LD10) [1] was 0.91, the logP ([2]; read-out: logP) was 2.56 and the “log(1/C)” value [3] was 1.65.

For `O=NN(CCF)C(=O)N[C@H]1CC[C@@H](C(=O)O)CC1`, the logP [2] was 1.1 and the “log(1/C)” value [4] was 1.06.

`O=NN(CCCl)C(=O)N[C@H]1CC[C@H](O)CC1` gave a log(1/LD10) [5] of 0.774 and a logP [2] of 1.1.

In the case of `CC(=O)O[C@H]1CCCC[C@H]1NC(=O)N(CCCl)N=O`, the log(1/LD10) [1] is reported as 0.776, the logP ([2]; read-out: logP) is reported as 1.96 and the “log(1/C)” value [3] is reported as 1.24.

For `O=NN(CCCl)C(=O)NC1CCS(=O)(=O)C1` (stereo unspecified), the log(1/LD10) [1] was 1.13, the logP ([2]; read-out: logP) was 0.57 and the “log(1/C)” value [3] was 1.82.

With `O=NN(CCCl)C(=O)NC1C=CCCC1` (stereo unspecified) the log(1/LD10) [1] was 0.848, the logP ([2]; read-out: logP) was 2.45 and the “log(1/C)” value [3] was 1.16.

In the case of `CCC1CCC(NC(=O)N(CCF)N=O)CC1` (stereo unspecified), the log(1/LD10) [1] is reported as 0.515, the logP ([2]; read-out: logP) is reported as 3.26 and the “log(1/C)” value [3] is reported as 0.736.

In the case of `O=NN(CCCl)C(=O)NC(CCC(=O)O)C(=O)O` (stereo unspecified), the log(1/LD10) [1] is reported as 0.037, the logP ([2]; read-out: logP) is reported as 0.6 and the “log(1/C)” value [3] is reported as 0.87.

With `CC(=O)OC1OC(C)C(OC(C)=O)C(OC(C)=O)C1NC(=O)N(CCCl)N=O` (stereo unspecified) the log(1/LD10) [1] was 1.21, the logP ([2]; read-out: logP) was 1.32 and the “log(1/C)” value [3] was 1.93.

For `O=NN(CCCl)C(=O)N[C@H]1C(O)O[C@H](CO)[C@@H](O)[C@@H]1O` (stereo in doubt; 75) [CHLOROZOTOCIN], the log(1/LD10) [1] was 1.03, the logP [2] was -1.02 and the “log(1/C)” value [3] was 1.76.

With `O=NN(CCCl)C(=O)N[C@H]1C(O)O[C@H](CO)[C@@H](O)[C@@H]1O` (stereo in doubt; 103) [CHLOROZOTOCIN] the log(1/LD10) [1] was 0.928, the logP [2] was -0.66 and the “log(1/C)” value [3] was 1.46.
